According to PMC9623233 (Clinical Cancer Research, 2022):

How the values were obtained:
[1] = ref previous unpublished trial Eudra CT 2009-012933-31; cited from earlier work
[2] = Phase I safety and tolerability: adverse events; type: in vivo, human
How it was run: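 Open-label 3+3 escalation of intravenous test compound. Each 4-week cycle was four weekly or two biweekly doses; later arms were biweekly with dexamethasone prophylaxis, or every 3 weeks. AEs were graded by NCI CTCAE v4.0, with laboratory tests, pulmonary function (entry FVC >70%, DLCOc >60%), vital signs, ECG and examination. DLT window: two cycles (8 weeks; 6 weeks for 3-weekly dosing).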

[3] = system: α-FR–overexpressing preclinical model; assay: Combination of CT900 and PARP inhibition, growth inhibition; type: cell-based; conditions: Supplementary Fig. S3
[4] = 12 mg/m^2/q2Wk expansion, worst grade G1
[5] = 12 mg/m^2/q2Wk expansion, worst grade G2
[6] = 12 mg/m^2/q2Wk expansion, worst grade G3
[7] = 12 mg/m^2/q2Wk with and without steroid, Total, all grades
[8] = 12 mg/m^2/q2Wk-steroid expansion, worst grade G1
[9] = 12 mg/m^2/q2Wk-steroid expansion, worst grade G2
[10] = 12 mg/m^2/q2Wk-steroid expansion, worst grade G3

C#CCN(c1ccc(C(=O)N[C@@H](CCC(=O)N[C@H](CCC(=O)O)C(=O)O)C(=O)O)cc1)[C@H]1CCc2cc3nc(CO)[nH]c(=O)c3cc21 [CT900, N-[4-[2-propyn-1-yl[(6S)-4,6,7,8-tetrahydro-2-(hydroxymethyl)-4-oxo-3H-cyclopenta [g]quinazolin-6-yl]amino]benzoyl]-l-gamma-glutamyl-D-glutamic acid]
16 (40) n (%): Nausea, treatment-related [2, 7]
4 (16) n (%): Diarrhea, treatment-related [2, 4] | Vomiting, treatment-related [2, 4] | Nausea, treatment-related [2, 5] | Pneumonitis, treatment-related [2, 5]
4 (10) n (%): Chills, treatment-related [2, 7] | Decreased appetite, treatment-related [2, 7] | Vomiting, treatment-related [2, 7]
synergistic growth inhibition: Effect of combination of CT900 and PARP inhibition [3]
8 (20) n (%): Anemia, treatment-related [2, 7] | Pneumonitis, treatment-related [2, 7]
three: Drug-related NCI CTCAE ≥grade 3 events ([2]; qWk schedule 1-6 mg/m^2, 21 patients: anemia, cellulitis, pneumonitis)
0 (0) n (%): Pneumonitis, treatment-related [2, 4] | Cough, treatment-related [2, 5] | Decreased appetite, treatment-related [2, 5] | Pyrexia, treatment-related [2, 5] | Vomiting, treatment-related [2, 5] | Anemia, treatment-related [2, 6] | Aspartate aminotransferase increased, treatment-related [2, 6] | Chills, treatment-related [2, 6] | Cough, treatment-related [2, 6] | Decreased appetite, treatment-related [2, 6] | Fatigue, treatment-related [2, 6] | Nausea, treatment-related [2, 6] | Pneumonitis, treatment-related [2, 6] | Pyrexia, treatment-related [2, 6] | Vomiting, treatment-related [2, 6] | Vomiting, treatment-related [2, 8] | Aspartate aminotransferase increased, treatment-related [2, 9] | Chills, treatment-related [2, 9] | Cough, treatment-related [2, 9] | Decreased appetite, treatment-related [2, 9] | Diarrhea, treatment-related [2, 9] | Nausea, treatment-related [2, 9] | Pyrexia, treatment-related [2, 9] | Vomiting, treatment-related [2, 9] | Aspartate aminotransferase increased, treatment-related [2, 10] | Chills, treatment-related [2, 10] | Cough, treatment-related [2, 10] | Decreased appetite, treatment-related [2, 10] | Fatigue, treatment-related [2, 10] | Nausea, treatment-related [2, 10] | Pneumonitis, treatment-related [2, 10] | Pyrexia, treatment-related [2, 10] | Vomiting, treatment-related [2, 10]
9 (23) n (%): Cough, treatment-related [2, 7] | Diarrhea, treatment-related [2, 7]
2 (13.3) n (%): Diarrhea, treatment-related [2, 8] | Fatigue, treatment-related [2, 9] | Anemia, treatment-related [2, 10]
21 (53) n (%): Fatigue, treatment-related [2, 7]
9%: Drug-related, predominantly low-grade pneumonitis ([2]; all patients, 10/109)
8 (32) n (%): Cough, treatment-related [2, 4] | Nausea, treatment-related [2, 4]
1 (4) n (%): Aspartate aminotransferase increased, treatment-related [2, 5] | Chills, treatment-related [2, 5] | Diarrhea, treatment-related [2, 5] | Fatigue, treatment-related [2, 5] | Diarrhea, treatment-related [2, 6]
12 (48) n (%): Fatigue, treatment-related [2, 4]
12 mg/m^2/q2Wk: Recommended phase II dose/schedule ([2]; intravenous)
3 (20) n (%): Aspartate aminotransferase increased, treatment-related [2, 8] | Pneumonitis, treatment-related [2, 9]
1 (6.7) n (%): Anemia, treatment-related [2, 8] | Chills, treatment-related [2, 8] | Cough, treatment-related [2, 8] | Decreased appetite, treatment-related [2, 8] | Pneumonitis, treatment-related [2, 8] | Anemia, treatment-related [2, 9] | Diarrhea, treatment-related [2, 10]
no cases of fatal pneumonitis: Fatal pneumonitis ([2]; during the trial)
6 (40) n (%): Fatigue, treatment-related [2, 8]
3 (12) n (%): Aspartate aminotransferase increased, treatment-related [2, 4] | Decreased appetite, treatment-related [2, 4] | Pyrexia, treatment-related [2, 4]
2 (8) n (%): Anemia, treatment-related [2, 4] | Chills, treatment-related [2, 4] | Anemia, treatment-related [2, 5]
4 (26.7) n (%): Nausea, treatment-related [2, 8] | Pyrexia, treatment-related [2, 8]
162 mg/m^2: Median cumulative dose at which pulmonary toxicity occurred [1]
7 (18) n (%): Aspartate aminotransferase increased, treatment-related [2, 7] | Pyrexia, treatment-related [2, 7]
